What was measured:
MGC-803 = experiment: Cytotoxicity against human MGC803 cells assessed as reduction in cell viability measured after 72 hrs by CCK8 assay; format: functional, cell-based; details: MGC-803, 72 h
Outline: (§1)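 MGC803 or AGS cells (RPMI 1640, 10% FBS, 5% CO₂, 37 °C) plated at 3 × 10³ per well overnight, then exposed to 0.1–10 μM for 72 h. Viability was read by CCK8 absorbance at 450 nm, and IC₅₀ was calculated from the concentration series.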

AGS = experiment: Cytotoxicity against human AGS cells assessed as reduction in cell viability measured after 72 hrs by CCK8 assay; format: functional, cell-based; outline: as §1

C/C=C(\C)C(=O)C1=C2C3=CN(CC=C(C)C)C(/C=C/[C@@H](C)CC)=CC3=C(Cl)C(=O)[C@@]2(C)OC1=O
IC50 (MGC-803): 6.8 µM | IC50 (AGS): 2000 nM

C/C=C(\C)C(=O)C1=C2C3=COC(/C=C/[C@@H](C)CC)=CC3=C(Cl)C(=O)[C@@]2(C)OC1=O [CHAETOVIRIDIN E]
IC50 (MGC-803): > 10 µM | IC50 (AGS): > 10000 nM

CCC(=O)C1=C2C3=CN(CC=C(C)C)C(/C=C/[C@@H](C)CC)=CC3=C(Cl)C(=O)[C@@]2(C)OC1=O
IC50 (MGC-803): 5.8 µM | IC50 (AGS): > 10000 nM

CC(=O)O[C@H]1C(=O)[C@@]2(C)[C@H]([C@H](OC(=O)c3ccccc3)[C@]3(O)C[C@H](OC(=O)[C@H](O)[C@@H](NC(=O)c4ccccc4)c4ccccc4)C(C)=C1C3(C)C)[C@]1(OC(C)=O)CO[C@@H]1C[C@@H]2O [PACLITAXEL]
IC50 (MGC-803): 3.8 µM

CC[C@H](C)/C=C/C1=CC2=C(Cl)C(=O)[C@@]3(C)OC(=O)C(C(=O)[C@@H](C)[C@@H](C)O)=C3C2=CN1CC=C(C)C
IC50 (MGC-803): 3 µM | IC50 (AGS): 2900 nM
